MrgX1 allo act – positive allosteric modulators of MrgX1, primary screen, HEK293 cells, Fluo-4 calcium flux; 310,000 tested, 0.63% active; B-score at 10 µM; FDSS; active compounds read high; AID 588675, 2011; Mas-related G-protein coupled receptor member X1 (Homo sapiens), Q96LB2;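 active = plate-corrected calcium response at least 3 library SD above typical, normal starting fluorescence, not activating the receptor alone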;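 note: compound read alongside a low EC10 to EC30 dose of BAM8-22 agonist; peak minus trough fluorescence over baseline measured at the second addition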
Target sequence (Q96LB2 whole entry, looked up): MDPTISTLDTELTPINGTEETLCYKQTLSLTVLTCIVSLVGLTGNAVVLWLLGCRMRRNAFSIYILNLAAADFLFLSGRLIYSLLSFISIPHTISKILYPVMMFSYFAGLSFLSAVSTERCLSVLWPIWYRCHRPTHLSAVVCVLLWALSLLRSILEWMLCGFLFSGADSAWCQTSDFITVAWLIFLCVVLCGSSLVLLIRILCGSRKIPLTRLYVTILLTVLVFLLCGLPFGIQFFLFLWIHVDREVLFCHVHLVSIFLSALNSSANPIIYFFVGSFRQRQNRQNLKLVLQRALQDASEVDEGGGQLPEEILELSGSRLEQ
RGS4 act – RGS4 potentiators or activators, primary screen, cell-based, HEK293 M3R inducible RGS4, calcium flux; AID 463111, 2010; B-score at 10 µM; carbachol calcium flux Fluo4; active compounds read low; 310,000 tested, 0.92% active;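 active = B-score of the integrated calcium signal more than 4 SD below the library mean, with starting fluorescence not abnormally high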;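 note: negative B-score means reduced calcium response which marks RGS4 activation or potentiation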
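System: HEK293 FlpIn-TREx cells, stable M3R, doxycycline-inducible RGS4. Timing: overnight RGS4 induction, 30 min dye load 37 °C, 20 min compound RT. Also added: carbachol, ECmax concentration. Measured by: Fluo4 fluorescence kinetic imaging of calcium. Evaluation: integrated calcium ratio converted to B score.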
MrgX1 antag – antagonists of human MrgX1 receptor, primary screen, HEK293 cells, Fluo-4 calcium flux | B-score at 10 µM | BAM8-22 antagonism; active compounds read low | Mas-related G-protein coupled receptor member X1 (Homo sapiens), Q96LB2 | 310,000 tested, 1.3% active;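 active = calcium-response B-score plate-corrected more than 3 library SD below zero, starting fluorescence within 5 deviations, no agonist response on first addition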;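 note: peak minus trough fluorescence over baseline after final BAM8-22 challenge near maximal dose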
RGS4 inh – RGS4 inhibitors, primary screen, cell-based, HEK293 M3R inducible RGS4, calcium flux; B-score at 10 µM; 310,000 tested, 0.45% active; Fluo-4 calcium flux; active compounds read high; triggered by carbachol at its EC20; AID 463165, 2010;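 active = B-score, a plate-corrected calcium signal, over three deviations above library mean, with baseline fluorescence within five deviations of library mean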;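 note: RGS4 expression induced by doxycycline in cells with stable M3 receptor; B-score is computed from the integrated fluorescence ratio over baseline after carbachol; higher B-score means a larger calcium signal and so more RGS4 inhibition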
Target sequence (P49798 whole entry, looked up): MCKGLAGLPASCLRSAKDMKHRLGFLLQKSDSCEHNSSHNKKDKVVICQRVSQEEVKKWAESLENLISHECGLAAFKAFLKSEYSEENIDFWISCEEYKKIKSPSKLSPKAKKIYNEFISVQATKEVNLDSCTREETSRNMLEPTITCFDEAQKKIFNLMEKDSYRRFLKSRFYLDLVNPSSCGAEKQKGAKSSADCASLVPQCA
MrgX1 ag – agonists of human MrgX1 receptor, primary screen, HEK293 cells, Fluo-4 calcium flux; Mas-related G-protein coupled receptor member X1 (Homo sapiens), Q96LB2; AID 588627, 2011; 310,000 tested, 0.44% active; B-score at 10 µM; Fluo-4 calcium fluorescence, agonist mode; active compounds read high;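 active = calcium response B-score plate-corrected fluorescence ratio at least 3 library SD, with starting fluorescence B-score inside 5 SD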
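Test system: HEK293 cells stably expressing human MrgX1 receptor; amount: 15,000 cells per well; doses: compound delivered in addition one of three; times: overnight plating before 1 h dye loading; detection: Fluo-4 NW calcium-flux fluorescence, kinetic read; read-out basis: B-scored fluorescence response ratio; controls: positive and negative controls per plate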
Of the large screens only hits and unclear results are named; the others gave an inactive call. A selection: hits, their analogues and other compounds. The true share with any hit is near 3.5%.

CC(OC(=O)C1CCCC1)C(=O)Nc1ccc(S(N)(=O)=O)cc1 (stereo not given)	none
Cn1nc(CC(=O)NC2CCCCCCCCCCC2)c2ccccc2c1=O	none
COC1=C/C(=C/c2c(N)n3c(nc2=O)sc2cc(S(C)(=O)=O)ccc23)C=CC1=O	MrgX1 allo act 10
CN(C(=O)c1ccc(OC2CCN(CCc3ccccc3)CC2)cc1)C1CCOCC1	none
COc1ccccc1N/C=C/c1onc(C)c1[N+](=O)[O-]	MrgX1 antag -6.5
COc1cc(/C=C2\SC(N)=NC2=O)cc(Cl)c1O	MrgX1 ag 29.9
CCOC(=O)C1CCCN(C(=O)c2ccc(C)c([N+](=O)[O-])c2)C1 (stereo not given)	RGS4 act -8.6
COC(=O)CCCCCCCCCCN1CCCCC1	RGS4 act -9.2
COc1cccc(S(=O)(=O)Nc2cccc(C(=O)N3CCCC3)c2)c1	none
Cn1c(=O)n(C)c2cc(NS(=O)(=O)c3ccccc3[N+](=O)[O-])ccc21	none
CCCCN(CCCC)c1nc2ccccc2nc1C(C#N)C(=O)NCCCOC (stereo not given)	RGS4 act -9.47
CCCCC(=O)N(c1ccc(C(=O)O)cc1)c1nc(-c2ccc(Cl)cc2)c(CC)s1	RGS4 act -7.4
COc1ccc2[nH]c(=O)c(C(c3nnnn3CC3CCCO3)N3CCCCC3)cc2c1 (stereo not given)	none
C[C@H]1CN=C2N(CCNC(=O)CCC3CCCCC3)[C@H](Cc3ccc(O)cc3)CN21	none
Cc1ccc(S(=O)(=O)c2cn(Cc3ccc(F)cc3)c3cc4c(cc3c2=O)OCO4)cc1	MrgX1 antag -4.56
COc1ccc(C(C(=O)NC2CCCC2)N(C(=O)CNC(=O)c2ccco2)c2cccnc2)cc1 (stereo not given)	none
CC12COC3(C(=O)Nc4ccccc4F)CC1CCC32C (stereo not given)	none
CCn1c(COc2ccc(C(C)C)cc2)nnc1SCC(=O)Nc1nccs1	MrgX1 antag -7.6
Nc1ccc(Oc2cccc(Oc3ccc(N)cc3)c2)cc1	none
O=C(c1cccc(OC2CCN(Cc3ccc(F)cc3Cl)CC2)c1)N1CCCC1	none
CC(OC(=O)c1ccc(OCC2CCCO2)cc1)C(=O)N(C)Cc1ccccc1 (stereo not given)	none
C(=N\Nc1nc(N2CCCCC2)nc(N2CCCCC2)n1)/c1c[nH]c2ccccc12	none
COc1cc(/C=C2/C(=O)NN(c3ccc(Cl)c(Cl)c3)C2=O)cc([N+](=O)[O-])c1O	none
COc1ccc(C(=O)c2ccc(OC)c(OC)c2)cc1	MrgX1 antag -5
COC(=O)c1ccc(Oc2c(Cl)cccc2[N+](=O)[O-])cc1	MrgX1 allo act 8.57
Cc1ccc(S(=O)(=O)N2[C@@H](c3ccccc3F)C(C(=O)O)=CC[C@H]2c2cccc(Cl)c2)cc1	MrgX1 allo act 11 (no result: RGS4 act, RGS4 inh)
CCN(Cc1ccc(C#CCCO)cc1)CC1CCCN(CCc2cccc(OC)c2)C1 (stereo not given)	RGS4 act -7.01
C#CCOCCOCCOCCNc1nc(N2CCN(C(=O)CCCCCCCCCCNC(=O)[C@H](CCCCN)n3cc(C[C@@H](C)CC)nn3)CC2)nc(N2CCN(C(=O)CCCCCCCCCCNC(=O)[C@@H]([C@H](C)O)n3cc(C)nn3)CC2)n1	MrgX1 allo act 6.9 (no result: RGS4 act, RGS4 inh)
COc1ccccc1NS(=O)(=O)c1cccc(C(=O)NCC(c2ccccc2OC)N2CCCC2)c1 (stereo not given)	MrgX1 antag -5.7
O=C1CCCC(=O)C1=C1SCCCS1	none
Nc1ncnc2c1ncn2[C@@H]1O[C@H](COP(=O)(O)OP(=O)(O)OP(=O)(O)O)[C@@H](O)[C@H]1O	MrgX1 ag 44.6 (no result: RGS4 act, RGS4 inh)
COc1cccc(/C=N/Nc2nc(N3CCCC3)nc(N3CCCC3)n2)c1O	RGS4 act -7.68
O=C(NCC1CCCO1)c1cc2c([nH]c3ccccc32)c(-c2cccc(Cl)c2)n1 (stereo not given)	RGS4 act -9.2
C=C(C)CSc1nc2sc3c(c2c(=O)n1-c1ccccc1)CCN(C)C3	RGS4 act -7.46
CN(C)/C=C/C(=O)c1ccc(N2CCN(c3ncc(C(F)(F)F)cc3Cl)CC2)cc1	none
O=C1OC(c2ccc(Br)cc2)=N/C1=C\N1CCCCC1	MrgX1 antag -5.6
COc1ccc(Cc2noc(CN(C)CC(O)c3ccccc3)n2)cc1OC (stereo not given)	MrgX1 antag -5.21
O=C(COc1ccccc1F)NNC(=O)c1cccc(-n2cccc2)c1	MrgX1 antag -5
Fc1ccccc1CNc1nc(-c2cccnc2)nc2ccccc12	RGS4 act -9.1, MrgX1 ag 37.8
Cc1c(NC(=S)N/N=C/c2ccc(Br)cc2)c(=O)n(-c2ccccc2)n1C	none
O=C(c1cc(S(=O)(=O)N2CCCC2)c(Cl)cc1Cl)N1CCCC1	none
NC(=O)N/N=C/c1ccccc1OCC(=O)NCc1ccccc1	MrgX1 antag -4.8
CN(NC(=O)c1ccc(Cl)cc1Cl)C1=NS(=O)(=O)c2ccccc21	MrgX1 antag -6.3
Cc1ccc(S(=O)(=O)/N=C2/NC(=O)/C(=C/c3cc([N+](=O)[O-])ccc3O)S2)cc1	RGS4 act -7.8
O=C(NCc1ccccc1Cl)C1CCN(c2cnccn2)CC1	none
CCc1ccc2nc(N3C(=O)C(O)=C(C(=O)c4ccco4)C3c3cccs3)sc2c1 (stereo not given)	none
CC1CCC(C(C)C)C(OP(=O)(c2ccccc2)C(O)c2ccncc2)C1 (stereo not given)	none
COc1cccc(C2C3=C(N=c4s/c(=C\c5ccc(OCC(=O)O)cc5)c(=O)n42)c2ccccc2CC3)c1 (stereo not given)	RGS4 act -8.4, MrgX1 antag -7.5
O=P(Cc1cc(Br)cc(Br)c1OCCO)(c1ccccc1)c1ccccc1	none
